The values that follow come from ChEMBL document CHEMBL2069266, “An expeditious regioselective synthesis of novel bioactive indole-substituted chromene derivatives via one-pot three-component reaction” (2012).

Holding throughout (assay type): functional
What all share (conditions): read-out: DIZ

The subject of assay [1] is Salmonella enterica. The assay is described as follows: Antibacterial activity against Salmonella enterica at 12 ug/well after 24 hrs by agar well diffusion method. In a few lines: (§1)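 Colonies subcultured from nutrient agar into nutrient broth, grown 37 °C for 18 h, then inoculated onto Mueller-Hinton agar plates (four plates). Wells cut with sterile 5 mm glass tube; […] of 100 µg/ml DMSO solution added per well; incubated 37 °C for 24 h before reading inhibition. Data from duplicate or triplicate experiments.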

In assay [2] the test system is Micrococcus luteus. As to the kind of experiment: Antibacterial activity against Micrococcus luteus at 12 ug/well after 24 hrs by agar well diffusion method. The method in brief:
as §1
On the technique in general: Agar diffusion results depend on both activity and mobility in agar.

Assay [3] relates to Bacillus subtilis. The assay is described as follows: Antibacterial activity against Bacillus subtilis at 12 ug/well after 24 hrs by agar well diffusion method. In a few lines: as §1
The subject of assay [4] is Pseudomonas aeruginosa. As to the kind of experiment: Antibacterial activity against Pseudomonas aeruginosa at 12 ug/well after 24 hrs by agar well diffusion method. The method in brief:
as §1

For `NC1=C(C(=O)c2c[nH]c3ccccc23)C(c2ccc(F)cc2)c2c(ccc3ccccc23)O1` (centres undefined), the results for the zone of inhibition at 12 µg/disc in assay [1], in assay [2] and in assay [3] were 6 mm, 30 mm and 11 mm, respectively.
`NC1=C(C(=O)c2c[nH]c3ccccc23)C(c2ccc(Cl)cc2)c2c(ccc3ccccc23)O1` (centres undefined): the zone of inhibition at 12 µg/disc was determined as 17 mm in assay [1] and 8 mm in assay [2].
For the compound `NC1=C(C(=O)c2c[nH]c3ccccc23)C(c2ccc(Br)cc2)c2c(ccc3ccccc23)O1` (centres undefined), in assay [2], the zone of inhibition at 12 µg/disc is 10 mm.
`NC1=C(C(=O)c2c[nH]c3ccccc23)C(c2cccc([N+](=O)[O-])c2)c2c(ccc3ccccc23)O1` (centres undefined): the results for the zone of inhibition at 12 µg/disc in assay [2] and in assay [3] were 29 mm and 8 mm, respectively.
As for `COc1cccc(C2C(C(=O)c3c[nH]c4ccccc34)=C(N)Oc3ccc4ccccc4c32)c1` (centres undefined), the zone of inhibition at 12 µg/disc in assay [2] is 35 mm; in assay [4], 17 mm.
Regarding `NC1=C(C(=O)c2c[nH]c3ccccc23)C(c2ccc(C3C(C(=O)c4c[nH]c5ccccc45)=C(N)Oc4ccc5ccccc5c43)cc2)c2c(ccc3ccccc23)O1` (centres undefined), in assay [2], the zone of inhibition at 12 µg/disc was 7 mm.
With `NC1=C(C(=O)c2c[nH]c3ccc(Br)cc23)C(c2ccc(Cl)cc2)c2c(ccc3ccccc23)O1` (centres undefined), the zone of inhibition at 12 µg/disc in assay [2] was determined as 45 mm; in assay [3], 6 mm.
For `NC1=C(C(=O)c2c[nH]c3ccc(Br)cc23)C(c2ccc(Cl)cc2Cl)c2c(ccc3ccccc23)O1` (centres undefined), the zone of inhibition at 12 µg/disc in assay [2] amounted to 30 mm.
Take `NC1=C(C(=O)c2c[nH]c3ccc(Br)cc23)C(c2cccnc2)c2c(ccc3ccccc23)O1` (centres undefined): the zone of inhibition at 12 µg/disc in assay [1] turned out to be 6 mm; in assay [2], 11 mm.
Regarding `NC1=C(C(=O)c2c[nH]c3ccc(Br)cc23)C(c2ccc(C3C(C(=O)c4c[nH]c5ccc(Br)cc45)=C(N)Oc4ccc5ccccc5c43)cc2)c2c(ccc3ccccc23)O1` (centres undefined), the zone of inhibition at 12 µg/disc in assay [2] was 30 mm; in assay [3], 6 mm.
For the compound `Cc1[nH]c2ccccc2c1C(=O)C1=C(N)Oc2ccc3ccccc3c2C1c1ccc(Cl)cc1Cl` (centres undefined), the zone of inhibition at 12 µg/disc in assay [1] was 15 mm; in assay [2], 50 mm; in assay [4] it was 15 mm.
`CC[C@H]1OC(=O)[C@H](C)[C@@H](O[C@H]2C[C@@](C)(OC)[C@@H](O)[C@H](C)O2)[C@H](C)[C@@H](O[C@@H]2O[C@H](C)C[C@H](N(C)C)[C@H]2O)[C@](C)(O)C[C@@H](C)C(=O)[C@H](C)[C@@H](O)[C@]1(C)O` [ERYTHROMYCIN]: the zone of inhibition at 12 µg/disc stood at 8 mm in assay [1], 10 mm in assay [2], 12 mm in assay [3] and 10 mm in assay [4].
For `CN(C)[C@@H]1C(O)=C(C(N)=O)C(=O)[C@@]2(O)C(O)=C3C(=O)c4c(O)cccc4[C@@](C)(O)[C@H]3C[C@@H]12` [TETRACYCLINE], the zone of inhibition at 12 µg/disc in assay [1] was 7 mm; in assay [2], 16 mm; in assay [3] it was 14 mm; in assay [4] it was 18 mm.
